What is called Ki is the equilibrium dissociation constant of an inhibitor or competing ligand from its target. For orientation: IC50 means the concentration that inhibits the measured activity by half. Low readings indicate inhibition by little substance, high ones a need for much substance.

From ChEMBL document CHEMBL1128444 (J Med Chem, 1995) come the findings set out here.

For assay [1], the target named is T1, Sodium-dependent serotonin transporter (Rattus norvegicus, UniProt P31652). Description: Inhibition of [3H]- 5-HT uptake in Serotonin transporter using serotonin uptake assay in rat midbrain tissue. Format: tissue-based. The method, boiled down:
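Rat midbrain synaptosomes were used at 1 mg/mL tissue with 5 nM final [3H]serotonin and 10 μM pargyline in Krebs phosphate buffer, pH 7.4. Incubation was 3 min at 30 °C, followed by filtration and scintillation counting. Nonspecific uptake was defined with 1 μM citalopram. Three or four experiments were run in triplicate, and Ki was derived by Cheng–Prusoff.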

The target in assay [2] is T2, Monoamine transporters; serotonin & dopamine (Rattus norvegicus) (UniProt P31652+P23977). Description: Ratio of IC50 value against Serotonin transporter to that of dopamine transporter. In kind it is protein assay.
T2 sequence (P23977 whole entry, looked up): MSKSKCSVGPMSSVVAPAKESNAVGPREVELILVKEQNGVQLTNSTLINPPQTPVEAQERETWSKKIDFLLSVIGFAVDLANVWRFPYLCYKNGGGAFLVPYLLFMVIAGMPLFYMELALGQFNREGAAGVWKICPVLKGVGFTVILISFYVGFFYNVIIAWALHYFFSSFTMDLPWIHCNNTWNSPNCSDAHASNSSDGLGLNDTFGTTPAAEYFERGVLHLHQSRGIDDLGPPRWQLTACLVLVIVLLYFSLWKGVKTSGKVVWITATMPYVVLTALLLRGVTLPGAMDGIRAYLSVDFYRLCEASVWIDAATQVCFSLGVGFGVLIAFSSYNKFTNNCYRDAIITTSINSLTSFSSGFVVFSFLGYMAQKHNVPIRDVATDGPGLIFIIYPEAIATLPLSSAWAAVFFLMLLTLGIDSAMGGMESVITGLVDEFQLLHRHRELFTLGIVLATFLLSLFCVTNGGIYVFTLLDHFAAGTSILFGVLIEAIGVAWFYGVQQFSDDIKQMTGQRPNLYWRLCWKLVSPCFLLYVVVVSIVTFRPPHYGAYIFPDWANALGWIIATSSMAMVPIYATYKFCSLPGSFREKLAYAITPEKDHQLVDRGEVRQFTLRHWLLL
T2 sequence (P31652 whole entry, looked up): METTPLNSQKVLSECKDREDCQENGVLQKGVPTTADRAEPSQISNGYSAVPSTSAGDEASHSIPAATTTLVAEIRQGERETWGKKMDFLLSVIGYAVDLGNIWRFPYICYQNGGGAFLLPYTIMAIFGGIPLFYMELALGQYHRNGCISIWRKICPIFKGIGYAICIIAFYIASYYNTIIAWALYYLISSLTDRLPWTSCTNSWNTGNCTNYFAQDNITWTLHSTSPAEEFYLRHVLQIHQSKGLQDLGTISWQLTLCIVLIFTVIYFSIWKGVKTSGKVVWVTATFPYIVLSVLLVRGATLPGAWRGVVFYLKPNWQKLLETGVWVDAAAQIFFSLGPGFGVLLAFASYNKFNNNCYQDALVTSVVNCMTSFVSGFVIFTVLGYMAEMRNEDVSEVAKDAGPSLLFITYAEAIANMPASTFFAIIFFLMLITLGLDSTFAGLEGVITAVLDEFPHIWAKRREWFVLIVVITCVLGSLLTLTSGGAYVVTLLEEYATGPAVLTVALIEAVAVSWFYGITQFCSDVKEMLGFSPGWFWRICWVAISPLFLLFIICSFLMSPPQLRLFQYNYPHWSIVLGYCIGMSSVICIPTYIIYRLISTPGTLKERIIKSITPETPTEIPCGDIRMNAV
Assay [3] deals with T3, Norepinephrine transporter (Rattus norvegicus, UniProt Q9WTR4). Description: Inhibition of [3H]NE uptake by rat frontal cortex Norepinephrine transporter. In kind it is tissue-based. The method, boiled down: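 Rat frontal cortex synaptosomes were used at 10 mg/mL tissue with 5 nM final [3H]norepinephrine and 10 μM pargyline in Krebs phosphate buffer, pH 7.4. Incubation was 3 min at 30 °C, followed by filtration and scintillation counting. Nonspecific uptake was defined with 1 μM desipramine. Three or four experiments were run in triplicate, and Ki was derived by Cheng–Prusoff.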
T3 sequence (Q9WTR4 whole entry): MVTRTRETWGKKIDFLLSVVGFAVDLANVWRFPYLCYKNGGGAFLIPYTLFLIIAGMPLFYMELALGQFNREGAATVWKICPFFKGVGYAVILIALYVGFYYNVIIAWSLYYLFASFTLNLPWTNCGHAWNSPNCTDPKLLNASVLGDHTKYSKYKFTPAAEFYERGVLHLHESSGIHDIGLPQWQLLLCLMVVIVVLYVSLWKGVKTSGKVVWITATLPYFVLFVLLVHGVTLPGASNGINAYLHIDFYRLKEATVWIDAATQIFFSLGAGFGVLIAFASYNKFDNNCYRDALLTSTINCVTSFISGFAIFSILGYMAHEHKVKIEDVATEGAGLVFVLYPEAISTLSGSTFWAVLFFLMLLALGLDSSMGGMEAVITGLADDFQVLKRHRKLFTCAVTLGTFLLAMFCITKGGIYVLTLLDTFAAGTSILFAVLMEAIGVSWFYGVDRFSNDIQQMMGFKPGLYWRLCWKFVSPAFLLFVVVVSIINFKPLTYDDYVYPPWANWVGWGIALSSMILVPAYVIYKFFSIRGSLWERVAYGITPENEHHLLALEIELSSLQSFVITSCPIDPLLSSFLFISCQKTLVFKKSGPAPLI

The target in assay [4] is Monoamine transporters; Norepininephrine & dopamine (Rattus norvegicus) (UniProt P23977+Q9WTR4). Kind of assay: Ratio of IC50 value against NE to that of DA transporters. In kind it is protein assay. An outline of the steps: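 Competition binding against 0.5 nM [3H]WIN 35,428 (DA transporter) or 0.5 nM [3H]nisoxetine (NE transporter). The IC50 is the mean ± standard error of three or four experiments, each run in triplicate. Selectivity ratios are NE/DA or 5-HT/DA quotients of the IC50 values.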

Assay [5] deals with T4, Sodium-dependent dopamine transporter (Rattus norvegicus, UniProt P23977). Description: Inhibition of [3H]DA uptake by rat striatal dopamine transporter. An outline of the steps:
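Rat striatal crude synaptosomes were prepared from male Sprague–Dawley rats by 0.32 M sucrose homogenisation and centrifugation at 800g then 2000g. Each tube held 1.5 mg tissue, 0.5 nM [3H]dopamine and 10 μM pargyline in Krebs phosphate buffer, pH 7.4, with dextrose and ascorbate. Incubation was 3 min at 30 °C, followed by filtration and scintillation counting. Nonspecific uptake was defined with 1 μM mazindol. Three or four experiments were run in triplicate, and Ki was derived by Cheng–Prusoff.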

In assay [6] the target is T3, Norepinephrine transporter. Kind of assay: Binding affinity at the Norepinephrine transporter in rat frontal cortex by inhibition of 0.5 nM [3H]nisoxetine binding. In kind it is tissue-based.
For assay [7], the target named is T4, Sodium-dependent dopamine transporter. Kind of assay: Binding affinity at the Dopamine transporter in rat striata by inhibition of 0.5 nM [3H]WIN-35428 binding.
Assay [8] addresses T1, Sodium-dependent serotonin transporter. Description: Binding affinity at the Serotonin transporter in rat midbrain by inhibition of 0.5 nM [3H]-paroxetine binding. In kind it is tissue-based.
Assay [9] addresses T2, Monoamine transporters; serotonin & dopamine (Rattus norvegicus). Description: Ratio of IC50 value against 5-HT to that of DA transporters. In kind it is protein assay.
The target in assay [10] is T1, Sodium-dependent serotonin transporter. Kind of assay: Ratio of Ki value towards Serotonin transporter to that of dopamine transporter. An outline of the steps:
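Rat [3H]uptake into crude synaptosomes in modified Krebs phosphate buffer, pH 7.4, with dextrose, ascorbic acid and 10 μM pargyline, 3 min at 30 °C, filtered and scintillation counted. DA: male Sprague–Dawley striatum, 0.5 nM [3H]dopamine, 1 μM mazindol nonspecific. 5-HT: midbrain, 5 nM [3H]serotonin, 1 μM citalopram nonspecific. Ki by Cheng–Prusoff; 5-HT Ki/DA Ki; 3–4 experiments in triplicate.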

T4 sequence (P23977 whole entry): as the sequence (P23977 whole entry, looked up) above
T1 sequence (P31652 whole entry): as the sequence (P31652 whole entry, looked up) above

As to `CN1C2CCC1C(C(=O)Oc1ccccc1)C(c1ccc(Cl)cc1)C2` (centres undefined), the Ki in assay [1] was determined as 391 nM; in assay [3], 242 nM; in [5], 5.25 nM. The Ratio was 1180 in [2] and 1490 in [4].

Take `CC(C)OC(=O)C1C(c2ccc(Cl)cc2)CC2CCC1N2C` (centres undefined): the 50% inhibitory concentration (IC50) in assay [6] stood at 778 nM; in assay [7] it was 1.4 nM. Besides, the Ki turned out to be 129 nM in [1], 250 nM in [3] and 6.04 nM in assay [5]. In addition, the Ratio was 1000 in [2] and 556 in assay [4].

As to `CN1C2CCC1C(C(=O)Oc1ccccc1)C(c1ccc(I)cc1)C2` (centres undefined), the IC50 was determined as 184 nM in [8], 3790 nM in [6] and 1.5 nM in assay [7]. Moreover, the Ki in assay [1] amounted to 51.6 nM; in [3] it was 32.7 nM; in assay [5] it was 6.85 nM. Further, the Ratio in [2] was 123; in [4], 2580.

As for `COC(=O)C1C(c2ccc(I)cc2)CC2CCC1N2C` (centres undefined), the IC50 amounted to 36 nM in [6] and 1.26 nM in [7]. Further, the values for the inhibitory constant (Ki) in assay [1], in assay [3] and in [5] were 1.74 nM, 7.51 nM and 1.96 nM, respectively. The Ratio in [2] came out at 3.3; in assay [4] it was 29.

On to `COC(=O)C1C(c2ccc(Cl)cc2)CC2CCC1N2C` (centres undefined), for which the figures for the Ki in assay [1] and in assay [5] were 5 nM and 3.68 nM, respectively.

For `COC(=O)[C@H]1[C@@H](c2ccc(F)cc2)C[C@H]2CC[C@H]1N2C`, in assay [8], the IC50 was 692 nM. Besides, the figures for the Ki in assay [1] and in [3] were 101 nM and 38.6 nM, respectively.

Regarding `Cc1ccc(C2CC3CCC(C2C(=O)OC(C)C)N3C)cc1` (centres undefined), the results for the IC50 in assay [6] and in [7] were 1930 nM and 6.45 nM, respectively. The Ratio is 59.9 in [2], 299 in assay [4] and 944 in assay [9]. For the same compound, the figures for the Ki in [3] and in [5] were 73.4 nM and 15.3 nM, respectively.

Turning to `Cc1ccc(C2CC3CCC(C2C(=O)Oc2ccccc2)N3C)cc1` (centres undefined), the IC50 in assay [6] was found to be 5830 nM; in assay [7], 3.26 nM. Further, the figures for the Ki in [1], in [3] and in [5] were 1540 nM, 278 nM and 9.13 nM, respectively. The Ratio in assay [2] came to 7410; in [4] it was 1790.

Consider `Cc1ccc(C2CC3CCC(C2C(N)=O)N3C)cc1` (centres undefined), for which the IC50 in assay [8] worked out at 6370 nM; in [6] it was 4400 nM; in assay [7] it was 41.8 nM. Moreover, the Ratio worked out at 105 in [4] and 152 in assay [9].

In the case of `CC(C)OC(=O)C1C(c2ccc(I)cc2)CC2CCC1N2C` (centres undefined), the figures for the IC50 in [8], in assay [6] and in assay [7] were 66.8 nM, 285 nM and 0.43 nM, respectively. Also, the Ki in assay [10] turned out to be 12.5 nM; in assay [3] it was 41.2 nM; in [5] it was 2.79 nM. Besides, the Ratio is 662 in assay [4] and 155 in assay [9].
